Assay results: ChEMBL document CHEMBL1132456 (J Med Chem, 1999)

Tests used:
[1] = The compound was tested for cytotoxicity against 3T3 fibroblast murine cell line.; type: cell-based; settings: mouse, NIH3T3 fibroblast cells; read-out: TC50 (the source's name)
How it was run: (§1)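 Cells seeded in 96-well plates: human PHA-stimulated lymphocytes 20 000, 3T3 10 000, NSO 3 000, Daudi 300 per well. Graded compound concentrations added 12 h after plating; 48 h exposure. MTT (5 mg/mL stock) added for 2 h at 37 °C, then SDS/DMF extraction buffer overnight. OD read at 570 nm, blank subtracted, reported as OD × 1000.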

[2] = The compound was tested for cytotoxicity against Daudi human cell line.; type: cell-based; settings: Daudi cells, read-out: TC50 (the source's name); how it was run: as §1
[3] = tested on: Human immunodeficiency virus 1; test: (§2) The compound was tested for inhibition against HIV-1 from CEM-SS cell lines; type: functional, organism-based; settings: Human immunodeficiency virus 1, CEM-SS
How it was run: (§3)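 Testing by the NCI AIDS Antiviral Screening Program: protection of HIV-1-infected CEM-SS T4 lymphocytes from cell death, run alongside an AZT control. EC₅₀ is the concentration giving 50% survival of infected cells relative to uninfected untreated controls. IC₅₀ is the concentration giving 50% survival of uninfected cells. SI = IC₅₀/EC₅₀.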

[4] = tested on: Human immunodeficiency virus 3; test: (§4) The compound was tested for inhibition against HIV-III B from C8 166 cell lines; type: functional, organism-based; settings: Human immunodeficiency virus 1, IIIB, C8166
How it was run: (§5)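 C8166 cells at 90 × 10³ cells/mL infected with 100 TCID₅₀ HIV with or without compound for 2 h at 37 °C. Cells washed, replated at 35 × 10³ cells/200 μL, and kept 5 days with drug. Cytopathic protection and toxicity both read by MTT (OD 490/650 nm). EC₅₀ and IC₅₀ from median effect equation; SI = IC₅₀/EC₅₀.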

[5] = The compound was tested for cytotoxicity against Human Lymphocytes; settings: read-out: TC50 (the source's name); how it was run: as §1
[6] = The compound was tested for cytotoxicity against NSO murine cell line.; type: cell-based; settings: mouse, NSO cells; read-out: TC50 (the source's name); how it was run: as §1
[7] = target: Human immunodeficiency virus type 1 reverse transcriptase (Human immunodeficiency virus 1, UniProt Q72547, Y181I); test: In vitro inhibitory activity against HIV-1 mutant Reverse transcriptase containing the single amino acid substitution Y181I
How it was run: (§6)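 Template poly(rA):oligo(dT) (0.3 μM 3'-OH ends) with 10 μM [3H]dTTP, incubated at 37 °C. Acid-precipitable counts taken on filters. Inhibitor spanned 0.2–5 Ki. Ki came from Lineweaver–Burk and Dixon plots, triplicate runs.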

[8] = target: Human immunodeficiency virus type 1 reverse transcriptase (Human immunodeficiency virus 1, UniProt Q72547, Y188L); test: In vitro inhibitory activity against HIV-1 mutant Reverse transcriptase containing the single amino acid substitution Y188L; how it was run: as §6
[9] = target: Human immunodeficiency virus type 1 reverse transcriptase (Human immunodeficiency virus 1, UniProt Q72547); test: In vitro inhibitory activity against HIV-1 wild type reverse transcriptase (RT)
[10] = target: Human immunodeficiency virus type 1 reverse transcriptase (Human immunodeficiency virus 1, UniProt Q72547, K103N); test: In vitro inhibitory activity against HIV-1 mutant Reverse transcriptase containing the single amino acid substitution K103N; how it was run: as §6
[11] = target: Human immunodeficiency virus type 1 reverse transcriptase (Human immunodeficiency virus 1, UniProt Q72547, L100I); test: In vitro inhibitory activity against HIV-1 mutant Reverse transcriptase containing the single amino acid substitution L100I; how it was run: as §6
[12] = target: Human immunodeficiency virus type 1 reverse transcriptase (Human immunodeficiency virus 1, UniProt Q72547, V106A); test: In vitro inhibitory activity against HIV-1 mutant Reverse transcriptase containing the single amino acid substitution V106A; how it was run: as §6
[13] = tested on: CEM-SS; test: The compound was tested for inhibition against HIV-1 from CEM-SS cell lines.; type: functional, cell-based; settings: Homo sapiens; how it was run: as §3
[14] = tested on: C8166; test: The compound was tested for inhibition against HIV-III B from C8 166 cell lines.; type: functional, cell-based; settings: Homo sapiens; how it was run: as §5
[15] = tested on: CEM-SS; test: as §2; type: functional, cell-based; settings: Homo sapiens; how it was run: as §3
[16] = tested on: C8166; test: as §4; type: functional, cell-based; settings: Homo sapiens; how it was run: as §5
[17] = tested on: Human immunodeficiency virus 3; test: The compound was tested for Anti-viral activity of AZT with compound in C8166 cells infected with HIV-IIIB; type: functional, organism-based; settings: Human immunodeficiency virus 1, IIIB
How it was run: (§7)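 C8166 cells at 90 × 10³ cells/mL exposed to 100 TCID₅₀ HIV with or without drug (alone, or together with AZT) for 2 h at 37 °C, 5% CO₂. Cells then washed and replated at 35 × 10³ cells/200 μL and cultured 5 days with the same drug levels. Protection from cytopathic effect read by MTT at 490/650 nm; EC₅₀ from median effect equation.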

[18] = tested on: Human immunodeficiency virus 3; test: The compound was tested for Anti-viral activity of compound alone in C8166 cells infected with HIV-IIIB; type: functional, organism-based; settings: Human immunodeficiency virus 1, IIIB; how it was run: as §7
[19] = tested on: Human immunodeficiency virus 3; test: The compound was tested in presence of AZT for Anti-viral of compound in C8166 cells infected with HIV-IIIB; type: functional, organism-based; settings: Human immunodeficiency virus 1, IIIB; how it was run: as §7
[20] = […] index values calculated at 50% viral activity using mutually nonexclusive forms of equation.
How it was run: (§8)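 Chou–Talalay multiple drug effect analysis of compound combined with AZT in acutely HIV-infected C8166 cells. Combination index computed at 50% effect under the mutually exclusive or mutually nonexclusive assumption.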

[21] = […] index values calculated at 50% viral activity using mutually exclusive forms of equation.; how it was run: as §8
[22] = tested on: Human immunodeficiency virus 3; test: The compound was tested in presence of AZT for Anti-viral activity of compound in C8166 cells infected with HIV-IIIB; type: functional, organism-based; settings: Human immunodeficiency virus 1, IIIB; how it was run: as §7
[23] = The compound was tested for cytotoxicity against NSO murine cell lines.; type: cell-based; settings: mouse, NSO cells; read-out: TC50 (the source's name); how it was run: as §1

| Compound | CC50 [1] | CC50 [2] | IC50 [4] | CC50 [5] | CC50 [6] | Ki [7] | Ki [8] | Ki [9] | Ki [10] | Ki [11] | Ki [12] | EC50 [13] | IC50 [13] | EC50 [14] | IC50 [14] | further results |
| --- | --- | --- | --- | --- | --- | --- | --- | --- | --- | --- | --- | --- | --- | --- | --- | --- |
| CCC1(c2cccc(OC)c2)Oc2ccccc2-n2cccc2C1=O (stereo not given) | 210 µM | 280 µM | 7 µM | 200 µM | 230 µM | > 10 µM | > 10 µM | 0.06 µM | 0.022 µM | 0.011 µM | 0.01 µM |  |  |  |  | EC50 [3]: 0.04 µM; IC50 [3]: 0.2 µM |
| CCC1(c2cccc(C)c2)Oc2cccnc2-n2cccc2C1=O (stereo not given) | 400 µM | 380 µM |  | 400 µM | 410 µM | 1.2 µM | 1.5 µM | 0.021 µM | 0.03 µM | 0.044 µM | 0.4 µM | 0.027 µM | > 2 µM | 0.27 µM | 7.2 µM |  |
| CCC1(c2cccc(F)c2)Oc2ccccc2-n2cccc2C1=O (stereo not given) | 710 µM | 720 µM |  | 720 µM | 720 µM | 4 µM | 1.5 µM | 0.1 µM | 0.07 µM | 0.16 µM | 0.4 µM |  |  |  |  | EC50 [15]: 0.072 µM; IC50 [15]: 2 µM; EC50 [16]: 1.1 µM; IC50 [16]: 13.8 µM |
| CCC1(c2cccs2)Oc2cccnc2-n2cccc2C1=O (stereo not given) | 35 µM | 29 µM |  | 30 µM | 26 µM | 0.43 µM | 0.475 µM | 0.093 µM | 0.045 µM | 0.09 µM | 0.09 µM | 0.15 µM | > 2 µM |  | 20.5 µM |  |
| CCC1(c2cccc(C)c2)Oc2ccccc2-n2cccc2C1=O (stereo not given) | > 1000 µM | > 1000 µM | 52 µM | > 1000 µM | > 1000 µM | 4 µM | 1.9 µM | 0.07 µM | 1.1 µM | 0.1 µM | 0.25 µM |  |  |  |  | EC50 [3]: 0.35 µM; IC50 [3]: 119 µM; EC50 [17]: 0.00325 µM; EC50 [18]: 0.425 µM; EC50 [19]: 0.011 µM; CI [20]: 0.04; CI [21]: 0.04 |
| CCC1(c2ccccc2)Oc2cccnc2-n2cccc2C1=O (stereo not given) | 10 µM | 13 µM |  | 13 µM | 14 µM | 4 µM | 1.5 µM | 0.022 µM | 0.3 µM | 0.04 µM | 0.07 µM | 0.069 µM | 3.9 µM | 0.054 µM | 6 µM | EC50 [17]: 0.00317 µM; EC50 [18]: 0.054 µM; EC50 [22]: 0.017 µM; CI [20]: 0.303; CI [21]: 0.302 |
| CCC1(c2cccs2)Oc2ccccc2-n2cccc2C1=O (stereo not given) |  |  |  |  |  | 0.97 µM | 0.3 µM | 0.03 µM | 0.4 µM | 0.07 µM | 0.11 µM | 0.115 µM | 11 µM |  |  |  |
| CCC1(c2ccccc2)Oc2ccccc2-n2cccc2C1=O (stereo not given) | 33 µM | 26 µM |  | 32 µM |  | > 10 µM | > 10 µM | 0.19 µM | 7.7 µM | 0.75 µM | 3.9 µM | 0.47 µM |  | 0.8 µM | 10 µM | CC50 [23]: 24 µM |
| CCC1(c2cc(F)cc(F)c2)Oc2ccccc2-n2cccc2C1=O (stereo not given) |  |  | 17.1 µM |  |  | 6.8 µM | > 10 µM | 1.5 µM | 2.7 µM | 1.7 µM | 3 µM |  |  |  |  |  |
| CCC1(c2ccc(C)cc2)Oc2ccccc2-n2cccc2C1=O (stereo not given) |  |  |  |  |  |  |  | 0.97 µM |  |  |  |  |  |  |  |  |
